Paper PMC7416082 (Journal of Inorganic Biochemistry, 2020)

Legend:
[1] = system: CT DNA-EB conjugate; experiment: EB-displacement studies; assay type: binding, calf; conditions: for quenching constant kq (EB-DNA): τo = 23 ns
Method in brief: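 CT DNA pre-bound with ethidium bromide in citrate/NaCl buffer, pH 7.0, at room temperature. Test compound was added from a DMSO stock (≤5% v/v DMSO final), and the decrease in EB-DNA emission at 592 nm was monitored. KSV was obtained by Stern-Volmer analysis. kq was calculated from KSV using a literature EB-DNA lifetime τo = 23 ns.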

[2] = Solubility and stability of the isolated complexes; assay type: physicochemical
[3] = molecular target: T1, human serum albumin (HSA) (Homo sapiens, UniProt P02768); experiment: HSA competitive studies with site-markers warfarin and ibuprofen; assay type: binding; conditions: for HSA-binding constant K, marker: ibuprofen: presence of ibuprofen; for HSA-binding constant K, marker: warfarin: presence of warfarin
T1 sequence (P02768 25-609): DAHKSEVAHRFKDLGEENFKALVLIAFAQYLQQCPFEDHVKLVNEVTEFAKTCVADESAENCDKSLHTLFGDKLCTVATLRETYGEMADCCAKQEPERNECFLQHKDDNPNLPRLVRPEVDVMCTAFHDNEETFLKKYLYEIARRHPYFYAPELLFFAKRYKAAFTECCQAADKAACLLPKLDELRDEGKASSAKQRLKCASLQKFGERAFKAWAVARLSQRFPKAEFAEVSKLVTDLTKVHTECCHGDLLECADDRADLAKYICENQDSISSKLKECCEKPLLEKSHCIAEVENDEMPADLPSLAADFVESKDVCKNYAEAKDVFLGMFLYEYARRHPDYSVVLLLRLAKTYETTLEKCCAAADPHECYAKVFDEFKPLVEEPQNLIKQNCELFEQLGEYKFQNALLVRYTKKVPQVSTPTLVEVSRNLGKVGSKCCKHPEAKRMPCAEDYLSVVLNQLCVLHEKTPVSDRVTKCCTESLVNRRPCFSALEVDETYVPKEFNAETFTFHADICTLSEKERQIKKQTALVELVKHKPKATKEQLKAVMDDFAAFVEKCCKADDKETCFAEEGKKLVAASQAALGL

[4] = system: CT DNA; experiment: CT DNA binding studies by cyclic voltammetry; parameters: species or system calf; conditions: for Epa(f), anodic potential / Epc(f), cathodic potential / Epa(b), anodic potential / Epc(b), cathodic potential: Co(II)/Co(I) couple, DMSO/buffer; for Epa(f), anodic potential / Epc(f), cathodic potential: absence of CT DNA; for Epa(b), anodic potential / Epc(b), cathodic potential: presence of CT DNA; for Kr/Kox, ratio of equilibrium DNA-binding constants of reduced and oxidized form: Eq. S3; for ΔEpa = Epa(b) − Epa(f) / ΔEpc = Epc(b) − Epc(f): shift upon addition of CT DNA
[5] = molecular target: T2, bovine serum albumin (BSA) (Bos taurus, UniProt P02769); experiment: BSA tryptophan fluorescence quenching; assay type: binding; conditions: for K(BSA), SA-binding constant: Scatchard equation; for % relative fluorescence intensity (I/Io, %) of BSA remaining: λem 345 nm, % of the initial BSA fluorescence; for kq(BSA), SA-quenching constant: τo = 10^−8 s
T2 sequence (P02769 25-607): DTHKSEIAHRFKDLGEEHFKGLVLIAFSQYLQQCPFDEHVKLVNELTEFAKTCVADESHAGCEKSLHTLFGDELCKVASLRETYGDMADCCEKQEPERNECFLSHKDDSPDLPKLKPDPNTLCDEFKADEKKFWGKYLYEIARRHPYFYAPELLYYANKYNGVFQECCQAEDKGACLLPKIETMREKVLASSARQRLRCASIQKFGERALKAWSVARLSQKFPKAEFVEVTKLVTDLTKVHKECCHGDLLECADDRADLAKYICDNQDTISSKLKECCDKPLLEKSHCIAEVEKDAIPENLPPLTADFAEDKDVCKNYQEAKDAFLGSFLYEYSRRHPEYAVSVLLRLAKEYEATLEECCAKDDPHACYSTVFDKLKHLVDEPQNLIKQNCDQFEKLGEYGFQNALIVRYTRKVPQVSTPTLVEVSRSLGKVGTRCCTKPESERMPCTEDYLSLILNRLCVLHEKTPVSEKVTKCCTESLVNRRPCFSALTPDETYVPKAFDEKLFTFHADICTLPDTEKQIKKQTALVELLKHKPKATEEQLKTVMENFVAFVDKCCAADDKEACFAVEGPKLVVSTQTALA

[6] = molecular target: T1, human serum albumin (HSA); experiment: HSA tryptophan fluorescence quenching; assay type: binding; conditions: for K(HSA), SA-binding constant: Scatchard equation; for % relative fluorescence intensity (I/Io, %) of HSA remaining: λem 340 nm, % of the initial HSA fluorescence; for kq(HSA), SA-quenching constant: τo = 10^−8 s
[7] = molecular target: T2, bovine serum albumin (BSA); experiment: BSA competitive studies with site-markers warfarin and ibuprofen; assay type: binding; conditions: for BSA-binding constant K, marker: ibuprofen: presence of ibuprofen; for BSA-binding constant K, marker: warfarin: presence of warfarin; for BSA binding site from competition with site-markers: change of K(BSA) with warfarin / ibuprofen

Row | Stern-Volmer constant KSV (EB-DNA) [1] | quenching constant kq (EB-DNA) [1] | Solubility [2] | HSA-binding constant K, no marker [3] | HSA-binding constant K, marker: ibuprofen [3] | HSA-binding constant K, marker: warfarin [3] | Epa(f), anodic potential [4] [mV] | Epc(f), cathodic potential [4] [mV] | Epa(b), anodic potential [4] [mV] | Epc(b), cathodic potential [4] [mV] | Kr/Kox, ratio of equilibrium DNA-binding constants of reduced and oxidized form [4] | ΔEpa = Epa(b) − Epa(f) [4] | ΔEpc = Epc(b) − Epc(f) [4] | K(BSA), SA-binding constant [5] | % relative fluorescence intensity (I/Io, %) of BSA remaining [5] [%] | kq(BSA), SA-quenching constant [5] | K(HSA), SA-binding constant [6] | % relative fluorescence intensity (I/Io, %) of HSA remaining [6] [%] | kq(HSA), SA-quenching constant [6] | BSA-binding constant K, no marker [7] | Substance | other results
1 | 1.39(±0.05) × 10^5 M^−1 | 6.03(±0.23) × 10^12 M^−1 s^−1 | soluble in DMSO and DMF | 7.06(±0.31) × 10^5 M^−1 | 2.72(±0.10) × 10^5 M^−1 | 4.18(±0.11) × 10^5 M^−1 | −495 | −690 | −480 | −700 | 1.04 | +15 mV | −10 mV | 3.72(±0.12) × 10^5 M^−1 | 33.5 | 1.04(±0.07) × 10^13 M^−1 s^−1 | 7.06(±0.31) × 10^5 M^−1 | 28.8 | 9.01(±0.28) × 10^12 M^−1 s^−1 | 3.72(±0.12) × 10^5 M^−1 | [Co(indo-O)2(H2O)2(μ-Cl)]n·n(MeOH·H2O) [complex 1] | BSA-binding constant K, marker: ibuprofen [7]: 1.56(±0.08) × 10^5 M^−1; BSA-binding constant K, marker: warfarin [7]: 4.50(±0.24) × 10^5 M^−1; BSA binding site from competition with site-markers [7]: preference for the Sudlow's site 2 in subdomain IIIA
2 | 1.76(±0.04) × 10^5 M^−1 | 7.65(±0.17) × 10^12 M^−1 s^−1 | soluble in DMSO and DMF | 1.20(±0.05) × 10^6 M^−1 | 3.42(±0.11) × 10^5 M^−1 | 5.72(±0.18) × 10^5 M^−1 | −440 | −720 | −500 | −680 | 0.84 | −60 mV | +40 mV | 4.27(±0.22) × 10^5 M^−1 | 26.5 | 1.37(±0.06) × 10^13 M^−1 s^−1 | 7.37(±0.35) × 10^5 M^−1 | 21.2 | 1.83(±0.12) × 10^13 M^−1 s^−1 | 4.27(±0.22) × 10^5 M^−1 | [Co(indo-O,O′)2(phen)] [complex 4] | HSA binding site from competition with site-markers ([3]; change of K(HSA) with warfarin / ibuprofen): evident preference for the Sudlow's site 2 in subdomain IIIA; BSA-binding constant K, marker: ibuprofen [7]: 1.19(±0.05) × 10^5 M^−1; BSA-binding constant K, marker: warfarin [7]: 2.23(±0.08) × 10^5 M^−1

Row | Substance | Stern-Volmer constant KSV (EB-DNA) [1] | quenching constant kq (EB-DNA) [1] | Solubility [2] | HSA-binding constant K, no marker [3] | HSA-binding constant K, marker: ibuprofen [3] | HSA-binding constant K, marker: warfarin [3] | Epa(f), anodic potential [4] [mV] | Epc(f), cathodic potential [4] [mV] | Epa(b), anodic potential [4] [mV] | Epc(b), cathodic potential [4] [mV] | Kr/Kox, ratio of equilibrium DNA-binding constants of reduced and oxidized form [4] | ΔEpa = Epa(b) − Epa(f) [4] | ΔEpc = Epc(b) − Epc(f) [4] | K(BSA), SA-binding constant [5] | % relative fluorescence intensity (I/Io, %) of BSA remaining [5] [%] | kq(BSA), SA-quenching constant [5] | K(HSA), SA-binding constant [6] | % relative fluorescence intensity (I/Io, %) of HSA remaining [6] [%] | kq(HSA), SA-quenching constant [6] | BSA-binding constant K, no marker [7] | other results
3 | [Co2(μ-indo-O,O′)2(indo-O)2(bipy)2(μ-H2O)]·3.3MeOH [complex 2] | 1.63(±0.05) × 10^5 M^−1 | 7.07(±0.20) × 10^12 M^−1 s^−1 | soluble in DMSO and DMF | 8.82(±0.30) × 10^5 M^−1 | 1.41(±0.09) × 10^5 M^−1 | 4.62(±0.16) × 10^5 M^−1 | −475 | −712 | −520 | −675 | 0.93 | −45 mV | +37 mV | 6.77(±0.26) × 10^5 M^−1 | 7.2 | 7.14(±0.12) × 10^13 M^−1 s^−1 | 1.20(±0.05) × 10^6 M^−1 | 5.1 | 8.49(±0.25) × 10^13 M^−1 s^−1 | 6.77(±0.26) × 10^5 M^−1 | BSA-binding constant K, marker: ibuprofen [7]: 3.50(±0.13) × 10^5 M^−1; BSA-binding constant K, marker: warfarin [7]: 5.48(±0.13) × 10^5 M^−1; BSA binding site from competition with site-markers [7]: preference for the Sudlow's site 2 in subdomain IIIA
